Assay results taken from ChEMBL document CHEMBL1137712, “Antidyslipidemic and antioxidative activities of 8-hydroxyquinoline derived novel keto-enamine Schiffs bases” (Eur J Med Chem, 2009).
The source made the active and inactive calls. The rule behind the calls is not given here.

Columns and labels:
[1] = Antioxidant activity assessed as inhibition of xanthine-xanthine oxidase generated superoxide anion radical production at 20 ug/ml by spectrophotometry; assay type: functional; set-up: scale not given: the % may be the effect or the level left
Procedure, shortened: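 Superoxide generated enzymatically with xanthine, xanthine oxidase (0.04 U) and nitroblue tetrazolium in 100 mM phosphate buffer, pH 8.2, with or without test sample. Samples sonicated in phosphate buffer before use. Incubated 30 min at 37 °C, then stopped with glacial acetic acid. Formazan read at 560 nm. Percent inhibition calculated using formazan absorption coefficient 7.2 × 10³ M/cm.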

Rattus norvegicus [2] = experiment: Antidyslipidemic activity against triton-induced hyperlipidemia in Charles Foster rat assessed as reduction in phospholipid level at 100 mg/kg, po after 18 hrs by spectrophotometry relative to control; assay type: functional
Procedure, shortened: (§1)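 Male adult Charles Foster rats (200–225 g), six per group. Triton WR-1339 400 mg/kg ip with simultaneous oral dosing at 100 mg/kg in 0.2% w/v gum acacia suspension; diet withdrawn; vehicle controls. At 18 h, thiopentone anaesthesia, retro-orbital blood into EDTA, plasma diluted 1:3 in saline; Tc, Tg, Pl by standard enzymatic kits; Student's t-test versus triton group, P<0.05.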

Rattus norvegicus [3] = experiment: Antidyslipidemic activity against triton-induced hyperlipidemia in Charles Foster rat assessed as reduction in total cholesterol level at 100 mg/kg, po after 18 hrs by spectrophotometry relative to control; assay type: functional; procedure, shortened: as §1
Rattus norvegicus [4] = experiment: Antidyslipidemic activity in Charles Foster rat hyperlipidemia model assessed as suppression of triton-induced post heparin lipolytic activity at 100 mg/kg, po after 18 hrs by spectrophotometry relative to control; assay type: functional
Procedure, shortened: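 Post-heparin lipolytic activity in plasma of male Charles Foster rats given triton WR-1339 400 mg/kg ip plus oral dose 100 mg/kg in gum acacia, six per group, sampled at 18 h; assayed spectrophotometrically per Wing and Robinson, expressed as nmol free fatty acid formed/h/ml plasma; triton group compared with control, treated with triton group.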

[5] = Antioxidant activity assessed as inhibition of xanthine-xanthine oxidase generated superoxide anion radical production at 200 ug/ml by spectrophotometry; assay type: functional; set-up: scale not given: the % may be the effect or the level left
Procedure, shortened: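 Superoxide generated by xanthine, xanthine oxidase 0.04 U and nitroblue tetrazolium in 100 mM phosphate buffer pH 8.2, with or without compound sonicated in buffer; 37 °C for 30 min, stopped with glacial acetic acid; formazan read at 560 nm, percent inhibition from absorption coefficient 7.2 × 10³ M/cm; allopurinol reference.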

[6] = Antioxidant activity assessed as inhibition microsomal lipid peroxidation at 200 ug/ml by thiobarbituric acid test; assay type: functional; set-up: scale not given: the % may be the effect or the level left; details: Microsome
[7] = Antioxidant activity assessed as inhibition non-enzymatic reactants generated hydroxyl radical production at 200 ug/ml by spectrophotometry; assay type: functional; set-up: scale not given: the % may be the effect or the level left
Procedure, shortened: (§2)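 Hydroxyl radicals generated non-enzymically from deoxyribose 2.8 mM, FeSO4 2 mM, sodium ascorbate 2.0 mM and H2O2 2.8 mM in 50 mM KH2PO4 pH 7.4, with or without compound, 37 °C for 90 min; MDA measured spectrophotometrically by thiobarbituric acid method, with reference samples and reagent blanks; mannitol reference.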

Rattus norvegicus [8] = experiment: Antidyslipidemic activity against triton-induced hyperlipidemia in Charles Foster rat assessed as reduction in triglyceride level at 100 mg/kg, po after 18 hrs by spectrophotometry relative to control; assay type: functional; procedure, shortened: as §1
[9] = Cytotoxicity against primary osteoblast cells; assay type: cell-based
Vero = experiment: Cytotoxicity against african green monkey Vero cells; assay type: cell-based; details: chlorocebus sabaeus
[10] = Antioxidant activity assessed as inhibition non-enzymatic reactants generated hydroxyl radical production at 100 ug/ml by spectrophotometry; assay type: functional; set-up: scale not given: the % may be the effect or the level left; procedure, shortened: as §2
[11] = Antioxidant activity assessed as inhibition microsomal lipid peroxidation at 100 ug/ml by thiobarbituric acid test; assay type: functional; set-up: scale not given: the % may be the effect or the level left; details: Microsome

| Compound | Activity [1] [%] | Activity (Rattus norvegicus [2]) | Activity (Rattus norvegicus [3]) | Activity (Rattus norvegicus [4]) [%] | Activity [5] | Activity [6] | Activity [7] | Activity (Rattus norvegicus [8]) | Activity [9] | Activity (Vero) | Activity [10] [%] | Activity [11] [%] |
| --- | --- | --- | --- | --- | --- | --- | --- | --- | --- | --- | --- | --- |
| Oc1ncnc2[nH]ncc12 | 84 | – | – | – | – | – | – | – | – | – | – | – |
| CC(C)CCCCN/C=C1/C=C(C=O)c2cccnc2C1=O | – | Active | Active | 5 | inactive | inactive | inactive | Active | – | – | – | – |
| O=CC1=C/C(=C/NCCCN2CCOCC2)C(=O)c2ncccc21 | – | Active | Active | 5 | inactive | inactive | inactive | Active | – | – | – | – |
| CC(C)(C)N/C=C1/C=C(C=O)c2cccnc2C1=O | – | Active | Active | 5 | Active | Active | Active | Active | – | – | – | – |
| O=CC1=C/C(=C/NCCN2CCOCC2)C(=O)c2ncccc21 | – | Active | Active | 5 | inactive | inactive | inactive | Active | – | – | – | – |
| Cc1ccc(N/C=C2/C=C(C=O)c3cccnc3C2=O)cc1 | – | 18% | 23% | 5 | 44% | 41% | 36% | 25% | – | – | – | – |
| O=CC1=C/C(=C/NCc2ccccc2)C(=O)c2ncccc21 | – | – | – | 5 | Active | Active | Active | – | – | – | – | – |
| CN/C=C1/C=C(C=O)c2cccnc2C1=O | – | 25% | 26% | 5 | Active | Active | Active | 24% | Non-toxic | Non-toxic | – | – |
| CC(C)N/C=C1/C=C(C=O)c2cccnc2C1=O | – | Active | Active | 5 | 47% | 35% | 38% | Active | – | – | – | – |
| OC[C@@H](O)[C@@H](O)[C@H](O)[C@H](O)CO | – | – | – | – | – | – | – | – | – | – | 50 | – |
| CCN/C=C1/C=C(C=O)c2cccnc2C1=O | – | Active | Active | 5 | Active | Active | Active | Active | – | – | – | – |
| Cc1ccc(C)c(OCCCC(C)(C)C(=O)O)c1 [GEMFIBROZIL] | – | 34% | 36% | 27 | – | – | – | 38% | – | – | – | – |
| Cc1c(C)c2c(c(C)c1O)CC[C@@](C)(CCC[C@H](C)CCC[C@H](C)CCCC(C)C)O2 | – | – | – | – | – | – | – | – | – | – | – | 47 |
